Values after ≈ are worked out from the molar mass of the structure shown. Blank lines part the entries; values can stand above or below the compound they belong to.
What was measured:
[1] = system: Klebsiella pneumoniae, Proteus mirabilis, Pseudomonas aeruginosa, and Shigella flexineri; conditions: cited from earlier work
[2] = system: P. aeruginosa; conditions: cited from earlier work
[3] = system: C. violaceum 6267; assay: MIC by broth microdilution against C. violaceum 6267; assay type: cell-based, Chromobacterium violaceum
How it was run: (§1)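 Strains maintained in LB (1 % peptone, 0.5 % yeast extract, 0.5 % NaCl). Broth microdilution in 96-well plates: 10⁶ CFU/mL exposed to serial two-fold dilutions of the test extract, overnight at 37 °C. MIC taken as the lowest concentration inhibiting growth. Amoxicillin-clavulanate and imipenem served as positive controls. Run in triplicate.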

[4] = system: violacein production by C. violaceum 6267; assay: Quantitative anti-QS assay: inhibition of violacein production in 96 well plates; assay type: cell-based, Chromobacterium violaceum
[5] = system: P. aeruginosa PAO1; assay: MIC by broth microdilution against P. aeruginosa PAO1; assay type: cell-based, Pseudomonas aeruginosa
How it was run: as §1

[6] = system: P. aeruginosa PAO1 biofilm formation; assay: Inhibition of biofilm formation; assay type: cell-based, Pseudomonas aeruginosa; conditions: comparison of Fig. 5A, concentration not given
How it was run: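 Biofilm grown in LB broth with 10⁵ CFU/mL PAO1 and serial dilutions of the test extract (7.81–500 μg/mL) at 37 °C overnight. Amoxicillin-clavulanate (3.9–250 μg/mL) and imipenem (0.015–0.97 μg/mL) served as reference antibiotics. Biomass was stained with crystal violet and read at 600 nm to give percent inhibition. Biofilm cells were also viewed by inverted microscope. Run in triplicate; mean ± standard deviation.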

SMILES: O=c1c(O)c(-c2cc(O)c(O)c(O)c2)oc2cc(O)cc(O)c12 [myricetin]
Concentration inhibiting bacterial growth of various Gram-negative bacteria [1]: 30 µg/mL
MIC against P. aeruginosa ATCC 27853 [2]: 256 µg/mL (≈ 804 µM)

SMILES: O=C/C=C/c1ccccc1 [Cinnamaldehyde]
MIC ([3]; Chromobacterium violaceum, 6267, read-out: MIC C. violaceum): 31.2 µg/mL (≈ 236 µM)
MIC C. violaceum ([3]; broth microdilution): 31.25 µg/mL (≈ 236 µM)
Anti-QS activity (concentration inhibiting violacein production) ([4]; C. violaceum 6267): 7.81 µg/mL
percentage of inhibition (violacein production) ([4]; at the anti-QS concentration printed beside the value): 87.8 ± 2.32%
Inhibition of violacein production ([4]; ½ MIC (n-BuOH fraction 125 μg/mL; ethanolic extract 250 μg/mL)): 93.4%

MIC ([5]; Pseudomonas aeruginosa, PAO1, read-out: MIC P. aeruginosa PAO1): 31.2 µg/mL (≈ 104 µM)
MIC P. aeruginosa PAO1 ([5]; broth microdilution, overnight 37 °C): 31.25 µg/mL (≈ 104 µM)
SMILES: C[C@@H](O)[C@H]1C(=O)N2C(C(=O)O)=C(SCCN=CN)C[C@H]12 [Imipenem, imipenem]
Antibiofilm effect, percentage of inhibition [6]: 47.24%
